Converted amounts (≈) assume the structure as drawn.
Key:
[1] = WHO-TDR: Cytotoxicity; type: toxicity, cell-based; details: human, MRC5 cells
[2] = test system: Plasmodium falciparum K1; test: WHO-TDR: Malaria; type: functional, organism-based, Homo sapiens; details: Erythrocyte
Procedure, shortened: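 Previously published standard procedures, including a reference drug as positive control, were used to screen whole Plasmodium falciparum K1 parasites inside human red blood cells. IC50 is the measure of antiplasmodial potency. The compounds were a 10,000-member diverse Life Chemicals library.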

[3] = test system: Trypanosoma cruzi; test: WHO-TDR: Chagas disease; type: functional, organism-based, Homo sapiens; details: MRC5
Procedure, shortened: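 Whole-organism screen of a 10,000-compound diverse library from Life Chemicals, filtered for drug-likeness and reactive groups, against intracellular amastigotes of Trypanosoma cruzi Tulahuen CL2 beta-galactosidase strain grown in MRC-5SV2 human lung fibroblast host cells. The assay followed previously published standard procedures, with a reference drug as positive control. Antiparasitic potency is reported as IC50.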

[4] = test system: Trypanosoma brucei brucei; test: WHO-TDR: Human African Trypanosomiasis (HAT); type: functional, organism-based; details: Squib-427
Procedure, shortened: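 In this whole-organism screen, the target was the bloodstream form of Trypanosoma brucei, strain Squib 427. A diverse set of 10,000 compounds from Life Chemicals, previously filtered for drug-likeness and reactive groups, was assayed by standard published procedures using reference drugs as positive controls. Each value is an IC50 for antiparasitic potency.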

[5] = test system: Leishmania infantum; test: WHO-TDR: Leishmaniasis; type: functional, organism-based, Mus musculus; details: Macrophage
Procedure, shortened: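 Intracellular amastigotes of Leishmania infantum MHOM/MA(BE)/67, hosted in murine peritoneal macrophages, were exposed to compounds from a 10,000-member diverse library supplied by Life Chemicals. The library had been filtered for drug-likeness and reactive groups. The reported IC50 expresses antiparasitic potency.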

[6] = test system: Schistosoma mansoni; test: WHO-TDR: Schistosomiasis; type: functional; parameters: concentration or dose not given beside the values
Procedure, shortened: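 Whole-organism screen of a 10,000-compound diverse library from Life Chemicals, filtered for drug-likeness and reactive groups, against larval and/or adult worms of Schistosoma mansoni Puerto Rican strain. The assay followed previously published standard procedures, with a reference drug as positive control. Activity is reported as percent inhibition and as IC50.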

[7] = test system: Onchocerca ochengi; test: WHO-TDR: Onchocerciasis; type: functional; parameters: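 at 12.5 µM on microfilariae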
Procedure, shortened: (§1)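 Whole-organism screen of a 10,000-compound diverse library from Life Chemicals, filtered for drug-likeness and reactive groups, against microfilariae of Onchocerca ochengi or Onchocerca lienalis, used as animal-pathogen stand-ins for the human parasite. The assay followed previously published standard procedures, with reference drugs as positive controls. Activity is reported as percent inhibition and as IC50.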

[8] = test system: Brugia malayi; test: WHO-TDR: Lymphatic Filariasis; type: functional; parameters: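 tested at 10 µM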
Procedure, shortened: as §1, with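 “Brugia malayi microfilariae.” for “microfilariae of Onchocerca ochengi or Onchocerca lienalis, used as animal-pathogen stand-ins for the human parasite.”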

| Structure (SMILES) | IC50 [1] | IC50 [2] | IC50 [3] | IC50 [4] | IC50 [5] | % Inhibition [6] | % Inhibition [7] | % Inhibition [8] |
| --- | --- | --- | --- | --- | --- | --- | --- | --- |
| CS(=O)(=O)N1CCCCC1C(=O)Nc1nc(-c2ccc(F)cc2)cs1 (configuration not stated) | > 11.5 µg/mL | > 11.5 µg/mL | 3.82 µg/mL (≈ 9.95 µM) | 5.4 µg/mL (≈ 14.1 µM) | > 11.5 µg/mL | 0% | 100% | 0% |
| O=C(CSC1=Nc2cccnc2Nc2ccccc21)Nc1ccc(F)c(F)c1 | > 11.9 µg/mL | 4.83 µg/mL (≈ 12.2 µM) | > 11.9 µg/mL | > 11.9 µg/mL | > 11.9 µg/mL | 0% | 100% | 0% |
| CCC(=O)Nc1ccc(S(=O)(=O)NCCc2ccc(N3CCCC3)cc2)c(C)c1 | > 12.5 µg/mL | > 12.5 µg/mL | 5.06 µg/mL (≈ 12.2 µM) | 6.95 µg/mL (≈ 16.7 µM) | > 12.5 µg/mL | 0% | 100% | 0% |
| COc1ccc(-c2ccc(=O)n(CCCNC(=O)Cc3ccc(F)cc3)n2)cc1 | 11.3 µg/mL (≈ 28.7 µM) | > 11.9 µg/mL | > 11.9 µg/mL | > 11.9 µg/mL | > 11.9 µg/mL | 0% | 100% | 0% |
| Cc1cc(C(=O)Nc2nc(-c3cccnc3)cs2)on1 | > 8.59 µg/mL | > 8.59 µg/mL | 4.16 µg/mL (≈ 14.5 µM) | > 8.59 µg/mL | 0.278 µg/mL (≈ 0.971 µM) | 25% | 0% | 20% |
| CCCC(=O)N1CCN(c2ccc(Nc3ccncc3)nn2)CC1 | > 9.79 µg/mL | > 9.79 µg/mL | > 9.79 µg/mL | > 9.79 µg/mL | 0.317 µg/mL (≈ 0.971 µM) | 0% | 0% | 0% |
| CCc1ccc2nc(N(CCCn3ccnc3)C(=O)/C=C/c3cccs3)sc2c1 | 3.5 µg/mL (≈ 8.28 µM) | 0.163 µg/mL (≈ 0.386 µM) | 0.399 µg/mL (≈ 0.944 µM) | 1 µg/mL (≈ 2.37 µM) | 4.46 µg/mL (≈ 10.5 µM) | 0% | 100% | 0% |
| O=C(Nc1ccc(F)cc1)Nc1cccc(-c2ccc(N3CCCC3)nn2)c1 | > 11.3 µg/mL | > 11.3 µg/mL | > 11.3 µg/mL | > 11.3 µg/mL | > 11.3 µg/mL | 0% | 100% | 0% |
| CC(C)(C)n1ncc2c(=O)n(CCC(=O)Nc3ccc4c(c3)OCO4)cnc21 | > 11.5 µg/mL | > 11.5 µg/mL | > 11.5 µg/mL | > 11.5 µg/mL | > 11.5 µg/mL | 100% | 0% | 20% |
| O=C(c1cccc(F)c1)N(CCCn1ccnc1)c1nc2ccc(F)cc2s1 | > 13 µg/mL | 0.745 µg/mL (≈ 1.87 µM) | 3.32 µg/mL (≈ 8.33 µM) | 4.17 µg/mL (≈ 10.5 µM) | > 13 µg/mL | 0% | 100% | 0% |
| O=S(=O)(NCC(c1cccs1)N1CCOCC1)c1ccc(Cl)cc1 (configuration not stated) | > 11.6 µg/mL | > 11.6 µg/mL | > 11.6 µg/mL | > 11.6 µg/mL | > 11.6 µg/mL | 0% | 100% | 0% |
| Cc1cc(C(=O)Nc2nc(-c3cc4ccccc4o3)cs2)on1 | > 9.76 µg/mL | > 9.76 µg/mL | > 9.76 µg/mL | > 9.76 µg/mL | 3.16 µg/mL (≈ 9.71 µM) | 0% | 100% | 20% |
| Cn1nccc1C(=O)Nc1sc(-c2ccccc2)cc1C(N)=O | 8.31 µg/mL (≈ 25.4 µM) | > 9.79 µg/mL | 6.26 µg/mL (≈ 19.2 µM) | 3.17 µg/mL (≈ 9.71 µM) | 3.17 µg/mL (≈ 9.71 µM) | 100% | 0% | 0% |
| O=C(Cc1csc(SCC(=O)c2ccccc2)n1)NCCC1=CCCCC1 | > 12 µg/mL | > 12 µg/mL | 3.65 µg/mL (≈ 9.11 µM) | 5.07 µg/mL (≈ 12.6 µM) | > 12 µg/mL | 33.3% | 100% | 0% |

— ChEMBL document CHEMBL2093137, “WHO-TDR NTD Screening”
